These entries were drawn from the full list.
Apaf-1 act: activators of human Apaf-1 apoptosome, primary screen, biochemical, DEVD-Rh110 fluorescence, uHTS. AID 489031, 2010. activity change, negative = activation, % at 20 µM. Apoptotic protease-activating factor 1 (Homo sapiens), O14727. 0.31% of 330,000 active. Apaf-1 apoptosome caspase-3 activation; active compounds read low;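 active = activity change at or below -40% at 20 µM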
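Assay system – biochemical Apaf-1 apoptosome reconstitution · Medium – 20 mM HEPES buffer, pH 7.5, containing CHAPS and BSA · Incubation – 30 min preincubation, 50 min reaction, room temperature · Measured by – Caspase-3-released Rh110 fluorescence, 540 nm emission, 480 nm excitation · Read-out – Caspase-3 cleavage activity downstream of Apaf-1 activation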
Rh110 act interf: Rh110 fluorescence interference by putative Apaf-1 activators, confirmation, artefact control for Apaf-1 activator project, biochemical, 20 µM; shares compounds with Apaf-1 act; quenched caspase reaction, Ex480/Em540; fluorescence interference (activity change), % at 20 µM, hits read low; 980 tested, under 10 active;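 active = mean activity change at or below -40% when tested at 20 µM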
Apaf-1 act conf2: Apaf-1 activators, single-dose retest, confirmation, biochemical, fluorescence, DEVD-Rh110, 20 µM | shares compounds with Apaf-1 act | reconstituted apoptosome caspase-3 activity; active compounds read low | activity change, negative = activation, % at 20 µM | 5% of 980 active | AID 504617, 2011;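 active = mean activity change at or below -40%, meaning activation of 40% or more, at 20 µM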
Numbers stand for hits; – = inactive; · = no result shown.

SMILES	Apaf-1 act	Rh110 act interf	Apaf-1 act conf2
CN1CCc2cccc3c2[C@@H]1Cc1ccc(O)c(O)c1-3	–	·	·
O=C1CC(c2ccccc2)n2ncnc2N1 (stereo not drawn)	-347.5	–	–
O=C1C(Cl)=C(NCCCO)C(=O)c2ccccc21	–	·	·
COc1cc(NC(=O)c2ccnc(N)c2)cc(C(=O)Nc2cccc(C(F)(F)F)c2)c1	-261	–	–
CCN(c1ccccc1)S(=O)(=O)c1ccc(Cl)c(NC(=O)Nc2ccc(Cl)cc2C#N)c1	–	·	·
NC1(C#Cc2ccc3c(=O)c4ccccc4sc3c2)CCCCC1	–	·	·
Cc1c(C(=O)N2CCOCC2)c(S(=O)(=O)Nc2cccc(Br)c2)c(C)n1C	-44	–	–
O=C(c1ccccc1)[C@@H]1[C@@H](C(=O)c2ccc(F)cc2)[C@@]2(C(=O)Nc3ccccc32)[C@H]2c3ccccc3C=CN12	–	·	·
NC1=NC[C@H](CC2CCCCC2)N1CCc1cc(C(F)(F)F)cc(C(F)(F)F)c1	–	·	·
CCOc1ccc(OCCSc2ccc(S(=O)(=O)N3CCN(C)CC3)cn2)cc1	–	·	·
COC(=O)C1(C)CCc2cc(OC)ccc2C1=O (stereo not drawn)	-81	–	–
NS(=O)(=O)c1ccc(NC(=O)c2ccc3nccnc3c2)cc1	-44	–	–
N#Cc1c(N)n(CCNC(=O)c2ccc(Cl)cc2)c2nc3ccccc3nc12	–	·	·
CCOC(=O)C1=C(C)Nc2nc(SCC)nn2C1c1ccc(OC)cc1 (stereo not drawn)	-55.6	–	–
COc1ccc(C(=O)CSc2nnc(-c3cccnc3)n2Cc2ccco2)cc1	-50	–	–
Cc1ccccc1NC(=O)CSc1nnc(NC(=O)c2ccco2)s1	-66	–	–
OCc1cn(-c2ccc(Cl)cc2)nn1	-56.5	–	–
CCOc1cc2[nH]c(=O)n(CCCCC(=O)NCc3ccco3)c(=O)c2cc1OCC	-190.1	–	–
CC1=NN(c2ccccc2)C(=O)/C1=C/c1ccc(-c2ccc(C)c(C(=O)O)c2)o1	–	·	·
NNC(=O)c1ccc(Cn2cc(Br)c(N)n2)cc1	-40.2	–	–
CNC(=S)NNC(=O)c1sccc1OCc1cccc(C(F)(F)F)c1	-189.5	–	–
O=C1C=C(Nc2ccccc2)c2ccccc2C1=O	–	·	·
CCCC(=O)OCCNc1cc(SCc2ccco2)c2nonc2c1[N+](=O)[O-]	–	·	·
COc1ccc(C2C(C#N)=C(N)OC(C(C)(C)C)=C2C#N)cc1OC (stereo not drawn)	-50.5	–	–
CC(C)[C@H](N)C(=O)OCCOCn1cnc2c(=O)[nH]c(N)nc21	–	·	·
SMILES	Apaf-1 act	Rh110 act interf	Apaf-1 act conf2
O=C(Nc1ccccc1OC(F)F)c1oc2ccccc2c1COc1ccccc1	-180.4	–	–
COc1cc2c(cc1NC(=O)C(C)N1CCN(S(=O)(=O)c3ccc(C)c(C)c3)CC1)oc1ccccc12 (stereo not drawn)	-578	–	–
O=C(c1ccccc1)N1CCCC(c2ccc(Cl)cc2)=N1	-41.5	–	–
CC1CCCN(C2=C(NS(=O)(=O)c3ccc(Br)cc3)C(=O)c3ccccc3C2=O)C1 (stereo not drawn)	–	·	·
Cc1ccc(S(=O)(=O)N(C)C)cc1NC(=O)CSc1nc2ncc(Cl)cc2[nH]1	-110.6	–	–
COC(=O)C1=C(N)OC2=C(C(=O)CC(C)(C)C2)C1c1cccnc1 (stereo not drawn)	-308	–	–
Clc1ccc(-c2cn3nc4c(nc3n2)CCCC4)cc1	–	·	·
C#CCOCCOCCOCCNc1nc(N2CCN(C(=O)CCCCCCCCCCNC(=O)[C@@H](CCC(=O)O)n3cc(CCCCCN)nn3)CC2)nc(N2CCN(C(=O)CCCCCCCCCCNC(=O)[C@H](CCCCN)n3cc(C[C@@H](C)CC)nn3)CC2)n1	–	·	·
Cc1cccnc1NC(=O)c1ccc(OCC2CCCO2)cc1 (stereo not drawn)	–	·	·
CCOC(=O)N1CCN(C(=O)c2cccc(S(=O)(=O)Nc3ccc(OC)cc3)c2)CC1	–	·	·
CN1CCc2cccc3c2C1Cc1ccc(O)c(O)c1-3 (stereo not drawn)	–	·	·
c1ccc(-c2sc3ccccc3c2-c2ccc(OCCN3CCCC3)cc2)cc1	–	·	·
CCO[C@@H]1OC(C(=O)N2CCN(Cc3ccc4c(c3)OCO4)CC2)=C[C@H](c2ccc(C(F)(F)F)cc2)[C@H]1CCCO	–	·	·
Cc1ccc(C(=O)NC(=S)NNC(=O)c2cccc([N+](=O)[O-])c2)cc1	-116.0	–	–
COc1cccc2sc(N(CCN(C)C)C(=O)c3ccc4c(c3)CCCC4)nc12	–	·	·
COCc1cc(=O)oc2cc(NC(=O)c3ccc(C(C)(C)C)cc3)ccc12	-63.7	–	–
COc1ccc(C2=Nn3c(nnc3-c3ccccc3F)SC2)cc1OC1CCCC1	–	·	·
Cc1cc(O)c2c(c1O)C(=O)[C@]13C(=C2O)C(=O)[C@@H]2[C@@H](O)[C@H]1[C@@H]1[C@H](O)[C@H]3C(=O)C3=C(O)c4c(O)cc(C)c(O)c4C(=O)[C@]312	–	·	·
CC1CCN(C2=C(NS(=O)(=O)c3ccc(Br)cc3)C(=O)c3ccccc3C2=O)CC1	–	·	·
CCCCCc1ccc(OCCCC[n+]2ccccc2)c(CCCCC)c1	–	·	·
COc1ccccc1Oc1c(C)oc2c(CN3CCN(C)CC3)c(O)ccc2c1=O	-595	·	·
Cc1[nH]n(-c2ccccc2)c(=O)c1C(c1ccc(C(=O)O)cc1)c1c(C)[nH]n(-c2ccccc2)c1=O	–	·	·
CCc1noc(C)c1C(=O)N1CCN(S(=O)(=O)c2c(C)cc(C)cc2C)CC1	–	·	·
O=C(N/N=C/c1ccc(-c2ccccc2[N+](=O)[O-])o1)c1cccnc1	–	·	·
CC(=O)CC(c1ccccc1)c1c(O)c2ccccc2oc1=O (stereo not drawn)	–	·	·
SMILES	Apaf-1 act	Rh110 act interf	Apaf-1 act conf2
CCOC(=O)N1CCC(NC(=O)c2ccc3c(c2)sc2nc(-c4ccc(OC)cc4)cn23)CC1	–	·	·
CCCCNC1=CC(=O)C(=O)c2ccccc21	–	·	·
CCN(CC)CCN(C(=O)c1ccc(C(=O)c2ccccc2)cc1)c1nc2ccc(OC)cc2s1	–	·	·
CC1=NN(c2ccccc2)C(=O)/C1=C\N(O)c1ccccc1	–	·	·
CCC(CO)Oc1cc(NCc2cccc(C(F)(F)F)c2)c2ncn(C(C)C)c2c1 (stereo not drawn)	–	·	·
COc1ccccc1N1CCN(CC(O)COc2cccc3ccccc23)CC1 (stereo not drawn)	–	·	·
C[C@]12C=CC(=O)C=C1CC[C@@H]1C2=CC[C@]2(C)[C@@H](C(=O)CN3CCN(c4cc(N5CCCC5)nc(N5CCCC5)n4)CC3)CC[C@@H]12	–	·	·
COc1cc([N+](=O)[O-])ccc1NC(=O)NNC(=O)c1sccc1C	-60	–	–
CC(=O)Nc1cccc(NC(=S)Nc2cccc3ccccc23)c1	–	·	·
O=[N+]([O-])c1c(NCCCO)cc(Sc2nc3ccccc3s2)c2nonc12	–	·	·
Cc1nnc(N=c2ssnc2Cl)o1	–	·	·
C=CCNC(C(=O)Nc1cccc(OC)c1)c1ccccc1 (stereo not drawn)	–	·	·
Nc1ccc(N)c(C(=O)O)c1	–	·	·
CCCCCc1cc(=O)oc2c(C(CCN3CCCC(C)C3)c3ccc4c(c3)OCO4)c(OC)cc(OC)c12 (stereo not drawn)	–	·	·
CCOC(=O)c1cc(C(=O)c2cccs2)n2ccc(C(C)=O)cc12	–	·	·
CC(CCC(C)C(C)(C)C)[C@@H]1CC[C@H]2C3C[C@H](OS(O)(=S)=S)[C@H]4C[C@H](OS(O)(=S)=S)[C@@H](OS(O)(=S)=S)C[C@]4(C)[C@H]3CC[C@]12C (stereo partly drawn) (tested in a mixture with another compound)	–	·	·
COCCn1c(N)c(C(=O)OCc2ccccc2)c2nc3ccccc3nc21	–	·	·

Bioassay records from PubChem.
